From ChEMBL document CHEMBL4261600 (Eur J Med Chem, 2018) come the findings set out here.

SMILES strings stand for the structures. The source made the active and inactive calls.

Data set [1] deals with MV4-11. The experiment in a line: Induction of apoptosis in human MV4-11 cells assessed as decrease in XIAP level up to 3 uM after 2 hrs by immunoblotting analysis. Type of data set: functional, cell-based.
For data set [2], the target named is Mitogen-activated protein kinase kinase kinase 10 (Homo sapiens) (UniProt Q02779). The experiment in a line: Binding affinity to wild-type human partial length MLK2 (V52 to W380 residues) expressed in bacterial expression system assessed as remaining unbound target protein level at 1000 nM by Kinomescan method relative to control. Put shortly: (§1)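 KINOMEscan binding panel of 468 kinases/mutants. Inhibitor was tested at a single concentration of 1 μM. Binding is reported as percent of control, defined relative to a DMSO control.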

Data set [3] can be described thus: Cmax in mouse at 10 mg/kg, po by LC-MS/MS analysis. It is filed as ADME, organism-based. More on the design: dose 10 mg/kg, route oral. As to conditions: in vivo.
Data set [4] concerns the target Phosphatidylinositol 3-kinase C2 domain-containing subunit gamma (Homo sapiens) (UniProt O75747). The experiment in a line: Binding affinity to wild-type human partial length PIK3C2G (M1 to I1446 residues) expressed in mammalian expression system assessed as remaining unbound target protein level at 1000 nM by Kinomescan method relative to control. The essentials: as §1

Data set [5] relates to MV4-11. The experiment in a line: Induction of apoptosis in human MV4-11 cells assessed as decrease in MCL-1 level after 2 hrs by immunoblotting analysis. It is filed as functional, cell-based.
Data set [6] addresses TGF-beta receptor type-2 (Homo sapiens) (UniProt P37173). The experiment in a line: Binding affinity to wild-type human partial length TGFBR2 (I218 to K567 residues) expressed in bacterial expression system assessed as remaining unbound target protein level at 1000 nM by Kinomescan method relative to control.
The target in data set [7] is Serine/threonine-protein kinase SIK3 (Homo sapiens) (UniProt Q9Y2K2). The experiment in a line: Binding affinity to wild-type human partial length QSK (A90 to L395 residues) expressed in mammalian expression system assessed as remaining unbound target protein level at 1000 nM by Kinomescan method relative to control.
Data set [8] deals with Ephrin type-B receptor 4 (Homo sapiens) (UniProt P54760). The experiment in a line: Binding affinity to wild-type human partial length EPHB4 (H585 to G892 residues) expressed in bacterial expression system assessed as remaining unbound target protein level at 1000 nM by Kinomescan method relative to control. Put shortly: as §1
Data set [9] concerns MOLM-13. The experiment in a line: Antiproliferative activity against human MOLM13 cells after 72 hrs by Celltiter-Glo assay. Type of data set: functional. To be noted: MOLM-13, 72 h. The essentials: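 Cells seeded at 3000/well in 96-well plates, exposed to serially diluted compound for 72 h at 37 °C, 5% CO2. Viability read by CellTiter-Glo luminescence and normalized to DMSO control. GI50 derived from curve fit, mean of three independent measurements. Culture media: DMEM/10% FBS for adherent lines; IMDM for MV4-11 and MEC-1/2; RPMI 1640 for suspension lines and CHL.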
A general note: ATP-based viability assays read luminescence as a measure of living cells.

For data set [10], the target named is Cyclin-dependent kinase 7 (Homo sapiens) (UniProt P50613). The experiment in a line: Inhibition of CDK7 in human MEC1 cells assessed as decrease in RNA polymerase 2 phosphorylation at Ser 5 residues up to 3 uM after 2 hrs by immunoblotting analysis. It is filed as cell-based. On the technique in general: Immunoblotting shows a protein as a band on a membrane.

Data set [11] has as its system Canis familiaris. The experiment in a line: AUC (0 to infinity) in beagle dog at 10 mg/kg, po by LC-MS/MS analysis. It is filed as ADME, organism-based, Canis lupus familiaris. Further details: dose 10 mg/kg, time infinity, route oral. To be noted: in vivo. The essentials:
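Non-compartmental PK. Male SD rats 190-210 g, mice and beagle dogs acclimatized one week, fasted 12 h with water, split into iv and po groups (mice 48, rats 6, dogs 6). iv 3/3/2 mg/kg (mice/rats/dogs); po 10/20/10 mg/kg; vehicle DMSO in 5% glucose water. Blood at 2 or 5 to 720 min; plasma protein-precipitated with methanol, caffeine internal standard, LC-MS/MS.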

Data set [12] addresses Calcium/calmodulin-dependent protein kinase type 1B (Homo sapiens) (UniProt Q6P2M8). The experiment in a line: Binding affinity to wild-type human partial length CAMK1B (W9 to A311 residues) expressed in mammalian expression system assessed as remaining unbound target protein level at 1000 nM by Kinomescan method relative to control. The essentials:
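Profiled in a KINOMEscan binding panel with the inhibitor at a single concentration of 1 μM. Binding to each kinase was read out as percent of control, relative to a DMSO control. Strong binders were defined as those with a percent control value below 1.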

Data set [13] concerns the target Epithelial discoidin domain-containing receptor 1 (Homo sapiens) (UniProt Q08345). The experiment in a line: Binding affinity to wild-type human partial length DDR1 (R565 to V876 residues) expressed in bacterial expression system assessed as remaining unbound target protein level at 1000 nM by Kinomescan method relative to control.
Data set [14] concerns the target Receptor tyrosine-protein kinase erbB-3 (Homo sapiens) (UniProt P21860). The experiment in a line: Binding affinity to wild-type human partial length ERBB3 (G684 to A987 residues) expressed in mammalian expression system assessed as remaining unbound target protein level at 1000 nM by Kinomescan method relative to control. Put shortly: as §1
Data set [15] concerns the target Serine/threonine-protein kinase Nek11 (Homo sapiens) (UniProt Q8NG66). The experiment in a line: Binding affinity to wild-type human partial length NEK11 (M1 to E313 residues) expressed in mammalian expression system assessed as remaining unbound target protein level at 1000 nM by Kinomescan method relative to control.
Data set [16] deals with Tyrosine-protein kinase Srms (Homo sapiens) (UniProt Q9H3Y6). The experiment in a line: Binding affinity to wild-type human partial length SRMS (L208 to P488 residues) expressed in mammalian expression system assessed as remaining unbound target protein level at 1000 nM by Kinomescan method relative to control.
Data set [17] concerns the target Atypical kinase COQ8B, mitochondrial (Homo sapiens) (UniProt Q96D53). The experiment in a line: Binding affinity to wild-type human full length ADCK4 (M1 to S544 residues) expressed in bacterial expression system assessed as remaining unbound target protein level at 1000 nM by Kinomescan method relative to control. The essentials: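 Single-point competition binding screen across a panel of 468 kinases and mutants, with the inhibitor at 1 μM. Binding is read out as percent of a DMSO control, and targets below 1 percent control were classed as strong binders.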

For data set [18], the target named is CDK2/Cyclin A2 (Homo sapiens, UniProt P24941). The experiment in a line: Inhibition of recombinant full length His-tagged human CDK2/CyclinA expressed in baculovirus expression system.
Data set [19] concerns the target Cyclin-dependent kinase 7 (Homo sapiens) (UniProt P50613). The experiment in a line: Inhibition of CDK7 in human HL60 cells assessed as decrease in RNA polymerase 2 phosphorylation at Ser 5 residues up to 3 uM after 2 hrs by immunoblotting analysis. Type of data set: cell-based.
In data set [20] the target is Ephrin type-A receptor 7 (Homo sapiens) (UniProt Q15375). The experiment in a line: Binding affinity to wild-type human partial length EPHA7 (Y608 to S912 residues) expressed in bacterial expression system assessed as remaining unbound target protein level at 1000 nM by Kinomescan method relative to control. Put shortly:
as §1

The target in data set [21] is Serine/threonine-protein kinase 38 (Homo sapiens) (UniProt Q15208). The experiment in a line: Binding affinity to wild-type human partial length NDR1 (N33 to E449 residues) expressed in mammalian expression system assessed as remaining unbound target protein level at 1000 nM by Kinomescan method relative to control.
In data set [22] the target is Ephrin type-B receptor 6 (Homo sapiens) (UniProt O15197). The experiment in a line: Binding affinity to wild-type human partial length EPHB6 (Q634 to P948 residues) expressed in mammalian expression system assessed as remaining unbound target protein level at 1000 nM by Kinomescan method relative to control.

Chain of Cyclin-dependent kinase 7 (Homo sapiens) (P50613 whole entry, the tested form may be a part): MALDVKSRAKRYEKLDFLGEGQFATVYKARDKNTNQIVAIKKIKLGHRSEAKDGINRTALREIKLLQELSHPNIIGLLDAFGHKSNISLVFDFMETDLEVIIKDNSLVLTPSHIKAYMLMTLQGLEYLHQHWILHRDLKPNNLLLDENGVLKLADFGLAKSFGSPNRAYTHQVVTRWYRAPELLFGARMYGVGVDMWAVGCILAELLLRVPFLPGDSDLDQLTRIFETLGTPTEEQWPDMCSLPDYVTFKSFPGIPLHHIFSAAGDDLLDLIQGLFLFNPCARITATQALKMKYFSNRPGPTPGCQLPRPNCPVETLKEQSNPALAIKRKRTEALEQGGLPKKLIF
Chain of Mitogen-activated protein kinase kinase kinase 10 (Homo sapiens) (Q02779 whole entry, looked up, the tested form may be a part): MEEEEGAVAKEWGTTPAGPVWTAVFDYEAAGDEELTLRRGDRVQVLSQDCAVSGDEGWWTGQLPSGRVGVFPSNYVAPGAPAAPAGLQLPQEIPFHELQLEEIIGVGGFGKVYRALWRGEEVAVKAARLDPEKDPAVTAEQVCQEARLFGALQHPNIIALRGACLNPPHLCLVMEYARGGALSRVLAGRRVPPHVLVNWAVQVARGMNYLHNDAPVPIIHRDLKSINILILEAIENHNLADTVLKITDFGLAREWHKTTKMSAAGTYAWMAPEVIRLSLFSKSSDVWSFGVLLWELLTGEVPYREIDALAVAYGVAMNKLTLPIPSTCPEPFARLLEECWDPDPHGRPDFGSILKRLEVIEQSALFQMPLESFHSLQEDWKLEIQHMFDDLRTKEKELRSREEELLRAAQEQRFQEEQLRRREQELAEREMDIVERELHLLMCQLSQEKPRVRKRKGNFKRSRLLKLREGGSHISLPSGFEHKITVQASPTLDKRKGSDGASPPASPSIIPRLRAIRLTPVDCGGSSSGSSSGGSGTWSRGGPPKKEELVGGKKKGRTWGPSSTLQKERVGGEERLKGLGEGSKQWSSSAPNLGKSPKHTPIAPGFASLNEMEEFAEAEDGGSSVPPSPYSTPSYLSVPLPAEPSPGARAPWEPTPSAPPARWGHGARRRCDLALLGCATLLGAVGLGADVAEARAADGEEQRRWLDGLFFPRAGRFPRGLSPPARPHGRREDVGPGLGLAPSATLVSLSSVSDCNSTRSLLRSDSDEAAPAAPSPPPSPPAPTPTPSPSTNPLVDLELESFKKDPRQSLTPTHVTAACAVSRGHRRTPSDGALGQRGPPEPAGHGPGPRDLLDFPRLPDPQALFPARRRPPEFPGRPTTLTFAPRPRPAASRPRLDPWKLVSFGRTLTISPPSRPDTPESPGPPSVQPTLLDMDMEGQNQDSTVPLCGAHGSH
Chain of Serine/threonine-protein kinase SIK3 (Homo sapiens) (Q9Y2K2 whole entry, looked up, the tested form may be a part): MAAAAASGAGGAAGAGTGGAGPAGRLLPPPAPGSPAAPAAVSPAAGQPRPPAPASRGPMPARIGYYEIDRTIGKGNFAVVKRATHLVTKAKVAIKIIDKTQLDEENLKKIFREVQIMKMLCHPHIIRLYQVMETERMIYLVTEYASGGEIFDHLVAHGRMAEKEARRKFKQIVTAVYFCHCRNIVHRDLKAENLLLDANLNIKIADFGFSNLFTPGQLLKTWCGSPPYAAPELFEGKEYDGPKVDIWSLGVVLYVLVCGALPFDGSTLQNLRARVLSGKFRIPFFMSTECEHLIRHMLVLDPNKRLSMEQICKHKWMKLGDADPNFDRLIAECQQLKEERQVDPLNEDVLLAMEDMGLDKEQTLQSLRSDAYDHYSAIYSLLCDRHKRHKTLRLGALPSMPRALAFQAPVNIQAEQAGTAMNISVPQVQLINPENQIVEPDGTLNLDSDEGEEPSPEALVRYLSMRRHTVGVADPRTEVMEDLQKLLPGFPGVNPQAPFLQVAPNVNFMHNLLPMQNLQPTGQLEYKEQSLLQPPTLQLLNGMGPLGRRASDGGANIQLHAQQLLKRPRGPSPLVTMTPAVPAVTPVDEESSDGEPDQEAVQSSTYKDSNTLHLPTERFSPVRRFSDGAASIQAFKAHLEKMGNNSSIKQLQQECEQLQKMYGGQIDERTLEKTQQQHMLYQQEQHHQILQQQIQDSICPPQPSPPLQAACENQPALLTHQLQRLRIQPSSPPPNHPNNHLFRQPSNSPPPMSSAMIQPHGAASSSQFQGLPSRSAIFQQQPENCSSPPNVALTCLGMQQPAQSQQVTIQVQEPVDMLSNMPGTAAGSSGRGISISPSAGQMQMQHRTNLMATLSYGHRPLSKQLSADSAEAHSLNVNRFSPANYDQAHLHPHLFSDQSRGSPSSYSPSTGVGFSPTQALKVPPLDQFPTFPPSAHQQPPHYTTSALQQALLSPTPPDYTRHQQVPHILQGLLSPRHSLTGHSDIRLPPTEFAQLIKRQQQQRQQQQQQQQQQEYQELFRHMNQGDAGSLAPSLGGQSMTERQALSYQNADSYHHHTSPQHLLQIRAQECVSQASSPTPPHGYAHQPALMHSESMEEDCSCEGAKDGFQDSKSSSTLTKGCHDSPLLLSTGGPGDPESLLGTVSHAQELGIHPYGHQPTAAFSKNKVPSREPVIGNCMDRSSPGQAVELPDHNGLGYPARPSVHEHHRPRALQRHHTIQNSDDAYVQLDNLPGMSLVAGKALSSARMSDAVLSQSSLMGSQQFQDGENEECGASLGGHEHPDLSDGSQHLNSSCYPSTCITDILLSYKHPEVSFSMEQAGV
Chain of Calcium/calmodulin-dependent protein kinase type 1B (Homo sapiens) (Q6P2M8 whole entry, the tested form may be a part): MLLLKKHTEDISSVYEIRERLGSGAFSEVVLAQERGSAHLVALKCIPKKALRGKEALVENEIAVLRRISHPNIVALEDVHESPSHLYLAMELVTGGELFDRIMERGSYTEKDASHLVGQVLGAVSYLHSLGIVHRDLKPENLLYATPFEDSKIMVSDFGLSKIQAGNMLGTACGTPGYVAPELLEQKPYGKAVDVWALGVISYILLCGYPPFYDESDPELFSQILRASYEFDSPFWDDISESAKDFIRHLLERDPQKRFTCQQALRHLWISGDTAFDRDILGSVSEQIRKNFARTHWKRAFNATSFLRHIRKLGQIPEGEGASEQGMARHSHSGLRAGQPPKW
Chain of Receptor tyrosine-protein kinase erbB-3 (Homo sapiens) (P21860 whole entry, the tested form may be a part): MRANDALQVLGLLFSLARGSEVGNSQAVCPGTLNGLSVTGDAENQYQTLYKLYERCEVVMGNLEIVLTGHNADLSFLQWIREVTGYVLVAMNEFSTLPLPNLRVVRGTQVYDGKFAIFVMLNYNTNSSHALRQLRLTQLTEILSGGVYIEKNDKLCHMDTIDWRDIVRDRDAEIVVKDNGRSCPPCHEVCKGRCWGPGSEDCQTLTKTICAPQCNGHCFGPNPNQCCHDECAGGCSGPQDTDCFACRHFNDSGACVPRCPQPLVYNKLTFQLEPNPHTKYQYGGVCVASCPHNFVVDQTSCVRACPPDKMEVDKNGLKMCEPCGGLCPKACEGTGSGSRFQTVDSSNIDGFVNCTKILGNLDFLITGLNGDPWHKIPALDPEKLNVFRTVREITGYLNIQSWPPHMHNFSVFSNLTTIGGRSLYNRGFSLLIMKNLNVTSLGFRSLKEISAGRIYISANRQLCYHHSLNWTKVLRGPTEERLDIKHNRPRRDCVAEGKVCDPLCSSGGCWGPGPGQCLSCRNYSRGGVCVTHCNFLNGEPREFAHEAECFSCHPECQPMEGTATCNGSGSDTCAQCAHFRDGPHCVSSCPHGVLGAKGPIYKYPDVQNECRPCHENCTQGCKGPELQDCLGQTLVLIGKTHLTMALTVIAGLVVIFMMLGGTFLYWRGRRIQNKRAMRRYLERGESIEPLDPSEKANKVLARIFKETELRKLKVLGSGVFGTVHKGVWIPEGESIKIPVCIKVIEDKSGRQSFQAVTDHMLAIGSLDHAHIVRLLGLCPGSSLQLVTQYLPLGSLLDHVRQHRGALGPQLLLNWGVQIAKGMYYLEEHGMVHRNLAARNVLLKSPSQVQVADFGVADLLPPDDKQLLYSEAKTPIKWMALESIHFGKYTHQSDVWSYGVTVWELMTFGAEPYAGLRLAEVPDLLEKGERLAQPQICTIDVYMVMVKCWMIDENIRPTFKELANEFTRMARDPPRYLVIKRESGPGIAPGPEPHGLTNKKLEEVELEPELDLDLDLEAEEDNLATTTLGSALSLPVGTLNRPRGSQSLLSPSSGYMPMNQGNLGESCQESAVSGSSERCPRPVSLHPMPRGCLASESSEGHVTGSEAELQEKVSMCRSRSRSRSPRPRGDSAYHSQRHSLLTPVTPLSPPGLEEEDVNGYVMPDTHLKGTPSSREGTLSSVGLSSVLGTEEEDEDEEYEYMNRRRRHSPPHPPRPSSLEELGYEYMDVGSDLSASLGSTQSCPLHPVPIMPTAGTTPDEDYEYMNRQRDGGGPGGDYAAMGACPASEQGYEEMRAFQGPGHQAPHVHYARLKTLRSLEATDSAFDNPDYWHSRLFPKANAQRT
Chain of Serine/threonine-protein kinase 38 (Homo sapiens) (Q15208 2-465 limits assumed): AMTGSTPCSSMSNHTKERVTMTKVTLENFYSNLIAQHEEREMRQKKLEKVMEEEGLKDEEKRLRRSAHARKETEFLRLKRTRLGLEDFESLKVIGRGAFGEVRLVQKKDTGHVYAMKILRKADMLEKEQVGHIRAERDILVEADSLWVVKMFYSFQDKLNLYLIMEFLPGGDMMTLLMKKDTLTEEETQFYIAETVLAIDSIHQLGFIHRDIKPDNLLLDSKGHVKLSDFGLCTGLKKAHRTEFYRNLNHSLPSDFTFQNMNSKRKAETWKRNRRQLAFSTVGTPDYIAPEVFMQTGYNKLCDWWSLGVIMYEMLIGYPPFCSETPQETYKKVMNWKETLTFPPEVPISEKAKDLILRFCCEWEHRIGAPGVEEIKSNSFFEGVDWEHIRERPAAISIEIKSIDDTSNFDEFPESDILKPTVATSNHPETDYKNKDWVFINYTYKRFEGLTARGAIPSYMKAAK

By Cmax is commonly meant the maximum level reached in the sampled fluid or tissue. In general, GI50 refers to the concentration at which growth is held to half of that of the control. Usually AUC stands for the area under the concentration-time curve, a measure of exposure. A low value points to less exposure. In general, IC50 refers to the concentration that inhibits the measured activity by half. As for `COCCN[C@H]1CC[C@H](Nc2cc(-c3csc(NCC4(C#N)CCOCC4)n3)c(Cl)cn2)CC1`, in data set [1], the outcome was inactive. The Activity in data set [2] was 99%; in data set [4] it was 80%; in data set [5], “Dose-dependent effect”; in data set [6], 100%; in data set [7], 79%; in data set [8], 86%. The Activity worked out at 97% in data set [12]; 89% in [13]; 93% in data set [14]; 97% in data set [15]; 89% in [16]; 65% in data set [17]. Further, the results for the Activity in data set [20], in data set [21] and in data set [22] were 94%, 78% and 85%, respectively. Also, the highest level in data set [3] (Cmax) was 116 ng/mL. This molecule also had a GI50 in data set [9] of 12 nM. The inhibition entry in [10] and in data set [19] was “inactive” in each case. Further, the AUC in data set [11] was found to be 16735.55 ng·h/mL. Besides, in data set [18], the IC50 came to 2860 nM.
